Experimental findings from ChEMBL document CHEMBL1125363, “Novel piperidine sigma receptor ligands as potential antipsychotic drugs” (J Med Chem, 1992) are described below.

The term Ki denotes a dissociation constant, usually derived from enzyme kinetics or from competition with a known ligand. Higher therefore signals lower affinity. A word on the IC50: it is the concentration needed to halve the response being measured. Read a low IC50 as higher potency. A word on the ED50: it is the dose that gives a 50% effect, or the effect in half of the subjects. Low values mean an effect at a small dose, high ones a need for a large dose.

Assay [1] concerns the target Serotonin 2 (5-HT2) receptor (Mus musculus, UniProt Q02152+P34968+P35363). Briefly: In vitro binding affinity for serotonin 5-hydroxytryptamine (5-HT) 2 receptors. The class given is protein assay.
Assay [2] has as its target Sigma non-opioid intracellular receptor 1 (Mus musculus, UniProt O55242). Nature of the assay: In vitro binding affinity for the mouse sigma opioid receptor.
The target in another assay is D(2) dopamine receptor (Mus musculus, UniProt P61168). Briefly: In vitro binding affinity towards dopamine receptor D2.
Chain of D(2) dopamine receptor (P61168 whole entry): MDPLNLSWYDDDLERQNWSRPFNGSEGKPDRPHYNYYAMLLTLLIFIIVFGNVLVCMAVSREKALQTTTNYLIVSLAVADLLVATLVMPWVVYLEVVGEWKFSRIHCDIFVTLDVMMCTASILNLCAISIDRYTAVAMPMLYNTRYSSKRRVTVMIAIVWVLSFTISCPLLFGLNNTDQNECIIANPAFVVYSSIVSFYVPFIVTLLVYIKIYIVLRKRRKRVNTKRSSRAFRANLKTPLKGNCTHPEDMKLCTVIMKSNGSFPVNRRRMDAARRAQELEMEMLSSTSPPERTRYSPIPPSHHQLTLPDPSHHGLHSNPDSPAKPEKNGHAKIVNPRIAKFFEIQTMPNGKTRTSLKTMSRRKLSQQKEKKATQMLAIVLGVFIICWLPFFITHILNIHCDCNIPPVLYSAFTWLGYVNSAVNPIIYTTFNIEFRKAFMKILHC
The species named for another assay is Mus musculus. Briefly: Oral potency tested by using anti-mescaline test. The assay is classed as functional. The method in brief: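 Mice; mescaline was given to evoke hallucinogen-type behaviour, and the test compound was dosed orally to antagonise it. Potency is the ED50 in mg/kg po. Some ED50s are the average of three measurements.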

Where only a bound is given, the exact number is not on record here.

Chain of Sigma non-opioid intracellular receptor 1 (O55242 whole entry): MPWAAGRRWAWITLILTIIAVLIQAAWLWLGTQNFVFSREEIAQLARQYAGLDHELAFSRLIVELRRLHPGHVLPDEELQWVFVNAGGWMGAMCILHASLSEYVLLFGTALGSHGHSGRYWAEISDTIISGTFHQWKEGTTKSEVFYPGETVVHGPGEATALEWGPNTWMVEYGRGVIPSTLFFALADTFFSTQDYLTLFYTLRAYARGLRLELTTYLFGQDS

Take `COc1ccc(C(=O)CC2CCN(Cc3ccccc3)CC2)cc1`: the inhibition constant Ki was 313 nM in assay [1] and 4 nM in assay [2]. The compound further gave an IC50 at D(2) dopamine receptor of 6070 nM. Further, the ED50 in the assay listed under Mus musculus was greater than 30 mg/kg.

`COc1ccc(-c2ccc(OCC3CCN(CC4CC4)CC3)cc2)cc1` showed a Ki in assay [2] of 218 nM. The compound also registered an IC50 at D(2) dopamine receptor of 7220 nM.

As to `O=C(CCCN1CCC(C(=O)Cc2ccc(F)cc2)CC1)c1ccc(F)cc1`, the results for the Ki in assay [1] and in assay [2] were 17 nM and 40 nM, respectively. This compound also yielded an ED50 in the assay listed under Mus musculus of 1.9 mg/kg.

The compound `O=C(CC1CCCCN1Cc1ccccc1)c1ccc(F)cc1.O=C(O)/C=C\C(=O)O` (configuration not stated) yielded a Ki in assay [2] of 37 nM. Also, the IC50 on D(2) dopamine receptor turned out to be 3340 nM. This compound came in with an ED50 in the assay filed under Mus musculus of 4.3 mg/kg.

`CSc1ccc(C(O)CC2CCN(Cc3ccccc3)CC2)cc1` (configuration not stated): the Ki in assay [1] is greater than 100 nM; in assay [2], 10 nM. This compound also displayed an IC50 on D(2) dopamine receptor of 7630 nM. This compound displayed an ED50 in the assay filed under Mus musculus greater than 30 mg/kg.

Consider `O.OC(CC1CCN(CCc2ccccc2)CC1)c1ccc(F)cc1` (configuration not stated), for which the Ki in assay [1] amounted to 101 nM; in assay [2] it was 7 nM. On D(2) dopamine receptor, this compound had an IC50 of 806 nM. The same compound displayed an ED50 in the assay listed under Mus musculus of less than 10 mg/kg.

Turning to `O.OC(Cc1ccc(F)cc1)C1CCN(CCCc2ccccc2)CC1` (configuration not stated), the Ki in assay [1] was 41 nM; in assay [2], 7 nM. Also, on D(2) dopamine receptor, the IC50 was 1700 nM.

For the compound `CC(O)c1ccc(OCC2CCN(CC3CC3)CC2)cc1` (configuration not stated), affinity in assay [2] was put at a Ki of 98 nM. Also, the IC50 on D(2) dopamine receptor was greater than 10000 nM.

In turn, `O=C(CC1CCCN(CC2CC2)C1)c1ccc(F)cc1` (configuration not stated) displayed a Ki in assay [2] of 17 nM. On D(2) dopamine receptor, this compound came in with an IC50 of 185 nM. In the assay listed under Mus musculus, this compound displayed an ED50 of 1.3 mg/kg.

Compound `O=C(CC1CCCN(Cc2ccccc2)C1)c1ccc(F)cc1` (configuration not stated) displayed a Ki in assay [2] of 14 nM. On D(2) dopamine receptor, this compound registered an IC50 of 34 nM. This compound also displayed an ED50 in the assay listed under Mus musculus of 1.1 mg/kg.

As to `CC1CC1CN1CCC(COc2ccc(F)cc2)CC1.O=C(O)/C=C\C(=O)O` (configuration not stated), the values for the Ki in assay [1] and in assay [2] were 24 nM and 5 nM, respectively. Moreover, on D(2) dopamine receptor, the IC50 came to 945 nM. The compound also registered an ED50 in the assay listed under Mus musculus greater than 10 mg/kg.

`Nc1ccc(C(=O)CC2CCN(CC3CC3)CC2)cc1.O` displayed a Ki in assay [2] of 146 nM. On D(2) dopamine receptor, the IC50 was greater than 10000 nM. Also, the ED50 in the assay filed under Mus musculus amounted to 10 mg/kg.

As to `OC(CC1CCN(CCC2CC2)CC1)c1ccc(F)cc1` (configuration not stated), the affinity in assay [2], expressed as Ki, was 155 nM. The compound further displayed an IC50 on D(2) dopamine receptor greater than 10000 nM.

`FC(F)(F)c1ccc(OCC2CCN(Cc3ccccc3)CC2)cc1`: the inhibition constant (Ki) in assay [1] is 350 nM; in assay [2], 2 nM. On D(2) dopamine receptor, this compound showed an IC50 of 1930 nM. For the same compound, the ED50 in the assay listed under Mus musculus amounted to 6 mg/kg.

In the case of `O=C(CC1CCN(Cc2ccc(C(F)(F)F)cc2)CC1)c1ccc(F)cc1`, the Ki in assay [1] is 6 nM; in assay [2], 3 nM. The same compound had an IC50 at D(2) dopamine receptor of 195 nM. In the assay listed under Mus musculus, this compound returned an ED50 of 1.8 mg/kg.

For `c1cc(OCC2CCN(CC3CC3)CC2)ccn1`, in assay [2], the Ki turned out to be 175 nM. The compound further displayed an IC50 at D(2) dopamine receptor greater than 10000 nM.

On to `O=C(Cc1ccc(F)cc1)CC1CCN(Cc2ccccc2)CC1.O=C(O)/C=C\C(=O)O`, for which the Ki in assay [1] is 316 nM; in assay [2], 3 nM. Further, the IC50 on D(2) dopamine receptor turned out to be 1100 nM. The same compound showed an ED50 in the assay filed under Mus musculus greater than 30 mg/kg.

`C[S+]([O-])c1ccc(C(=O)CC2CCN(Cc3ccccc3)CC2)cc1.O` (configuration not stated): the Ki in assay [1] amounted to 204 nM; in assay [2], 53 nM. On D(2) dopamine receptor, this compound yielded an IC50 greater than 10000 nM. Also, in the assay filed under Mus musculus, the ED50 is greater than 30 mg/kg.

Take `O=C(CC1CCN(CCc2ccc(F)cc2)CC1)c1ccc(F)cc1`: the Ki in assay [1] stood at 10 nM; in assay [2], 7 nM. Further, the IC50 on D(2) dopamine receptor was 57 nM. The compound further had an ED50 in the assay filed under Mus musculus of 0.13 mg/kg.

Take `COc1ccc(CN2CCC(COc3ccc(F)cc3)CC2)cc1.O.O=C(O)/C=C\C(=O)O`: the Ki in assay [2] was found to be 30 nM. The IC50 at D(2) dopamine receptor stood at 1340 nM. It took a dose of 6.5 mg/kg to reach the 50% effect level in the assay listed under Mus musculus (ED50).

In the case of `O=C(CC1CCN(Cc2ccccc2)CC1)c1ccc(-c2ccccc2)cc1`, the Ki in assay [1] is greater than 100 nM; in assay [2], 33 nM. At D(2) dopamine receptor, this compound gave a half-maximal inhibitory concentration (IC50) of 3010 nM. Besides, in the assay filed under Mus musculus, it took a dose of 30 mg/kg to reach the 50% effect level (ED50).

`CC(=O)c1ccc(OCC2CCN(CC3CC3)CC2)cc1`: the Ki was greater than 1000 nM in assay [1] and 9 nM in assay [2]. This compound displayed an IC50 on D(2) dopamine receptor of 539 nM. The ED50 in the assay listed under Mus musculus was greater than 30 mg/kg.

Compound `[O-][S+](CC1CCN(CCC2CC2)CC1)c1ccc(F)cc1` (configuration not stated) returned a Ki in assay [2] of 310 nM. For the same compound, the IC50 at D(2) dopamine receptor was greater than 10000 nM.

Compound `CN(C)S(=O)(=O)c1ccc(OCC2CCN(CC3CC3)CC2)cc1` displayed an inhibition constant (Ki) in assay [2] greater than 10000 nM.

Regarding `O.c1ccc(CN2CCC(COc3ccc4ccccc4c3)CC2)cc1`, the inhibitory constant (Ki) is 173 nM in assay [1] and 6 nM in assay [2]. The same compound displayed an IC50 at D(2) dopamine receptor of 1020 nM. Also, in the assay filed under Mus musculus, the ED50 was greater than 30 mg/kg.

`Cl.Fc1ccc(OCC2CCN(CC3CC3)CC2)cc1F`: the figures for the Ki in assay [1] and in assay [2] were 41 nM and 2 nM, respectively. The same compound returned an IC50 at D(2) dopamine receptor of 2840 nM. This compound gave an ED50 in the assay filed under Mus musculus of 4.5 mg/kg.

For the compound `c1cnc(OCC2CCN(CC3CC3)CC2)nc1`, the affinity in assay [2] corresponds to a Ki of 347 nM. Besides, the half-inhibitory concentration (IC50) on D(2) dopamine receptor was determined as 4440 nM.

`Cl.c1ccc(OCC2CCN(CC3CC3)CC2)nc1`: the Ki in assay [1] was 1378 nM; in assay [2], 44 nM. Besides, at D(2) dopamine receptor, the IC50 was 4670 nM. In the assay filed under Mus musculus, this compound showed an ED50 greater than 30 mg/kg.

With `Cl.O=[N+]([O-])c1ccc(OCC2CCN(Cc3ccccc3)CC2)cc1`, the Ki in assay [1] stood at 272 nM; in assay [2], 5 nM. Besides, the IC50 on D(2) dopamine receptor is 4390 nM. In the assay listed under Mus musculus, this compound registered an ED50 of 14 mg/kg.

Take `Cl.Fc1ccc(OCCC2CCN(Cc3ccccc3)CC2)cc1.O`: the Ki was less than 100 nM in assay [1] and 4 nM in assay [2]. In addition, the IC50 on D(2) dopamine receptor amounted to 114 nM. The same compound displayed an ED50 in the assay filed under Mus musculus of 16 mg/kg.

For the compound `Br.CN(C)c1ccc(C(=O)CC2CCN(CC3CC3)CC2)cc1.O`, the Ki was 559 nM in assay [1] and 33 nM in assay [2]. On D(2) dopamine receptor, the IC50 is greater than 10000 nM. Further, in the assay listed under Mus musculus, the 50% effect level (ED50) was put at a dose of 30 mg/kg.

Take `Cl.OC(CC1CCN(Cc2ccccc2)CC1)c1ccc(C(F)(F)F)cc1` (configuration not stated): the results for the Ki in assay [1] and in assay [2] were greater than 100 nM and 6 nM, respectively. The IC50 on D(2) dopamine receptor was greater than 10000 nM. Besides, the ED50 in the assay listed under Mus musculus is greater than 30 mg/kg.

For the compound `Cl.Oc1ccc(CN2CCC(COCc3ccc(F)cc3)CC2)cc1`, the Ki in assay [1] amounted to 500 nM; in assay [2], 7 nM. On D(2) dopamine receptor, this compound returned an IC50 of 3130 nM. Moreover, in the assay listed under Mus musculus, the ED50 was greater than 10 mg/kg.

Turning to `Cl.OC(Cc1ccccc1)C1CCN(Cc2ccccc2)CC1` (configuration not stated), the Ki in assay [1] worked out at 1603 nM; in assay [2], 18 nM. Besides, the IC50 at D(2) dopamine receptor is 8300 nM. In the assay filed under Mus musculus, this compound registered an ED50 of less than 10 mg/kg.

As to `Cl.Fc1ccc(COCC2CCN(Cc3ccc(OCc4ccccc4)cc3)CC2)cc1`, the Ki in assay [1] is less than 100 nM; in assay [2], 27 nM. On D(2) dopamine receptor, the IC50 was found to be 773 nM. This compound came in with an ED50 in the assay filed under Mus musculus of less than 30 mg/kg.

Turning to `CSc1ccc(OCC2CCN(CC3CC3)CC2)cc1.Cl`, the Ki in assay [1] was determined as 114 nM; in assay [2] it was 7 nM. On D(2) dopamine receptor, this compound yielded an IC50 of 1980 nM. For the same compound, the ED50 in the assay listed under Mus musculus is greater than 30 mg/kg.

Regarding `Fc1ccc(COCC2CCN(CCCc3ccccc3)CC2)cc1`, in assay [2], the inhibitory constant (Ki) turned out to be 304 nM. Further, the IC50 on D(2) dopamine receptor is greater than 10000 nM.

For `COc1ccc(OCC2CCN(CC3CC3)CC2)cc1.Cl.O`, the results for the Ki in assay [1] and in assay [2] were greater than 100 nM and 18 nM, respectively. Also, the IC50 at D(2) dopamine receptor is greater than 10000 nM. In the assay listed under Mus musculus, this compound came in with an ED50 greater than 30 mg/kg.

For `COC(=O)c1ccc(CN2CCC(COCc3ccc(F)cc3)CC2)cc1.Cl`, the Ki is 313 nM in assay [1] and 7 nM in assay [2]. Further, the IC50 at D(2) dopamine receptor stood at 1980 nM. The same compound gave an ED50 in the assay listed under Mus musculus greater than 10 mg/kg.
